Data taken from ChEMBL document CHEMBL1121966, “(2R*,3S*)-1-[125I]Iodo-2,3-bis(4-hydroxyphenyl)pentane ([125I]iodonorhexestrol) and (2R*,3S*)-1-[77Br]Bromo-2,3-bis(4-hydroxyphenyl)pentane ([77Br]bromonorhexestrol), two gamma-emitting estrogens that show receptor-mediated uptake by target tissues in vivo” (1982).

What was measured:
[1] = Thyroid/blood distribution ratio was determined in immature female rats at 1 hr; assay type: functional
Summary of the method: (§1)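 Immature (25 day) female Sprague-Dawley rats (ca. 50 g) were dosed iv (jugular or tail vein) in ethanol plus 0.9% NaCl/rat serum (1:1). Doses were 2 μCi of [125I]iodonorhexestrol (≤15 pmol/dose), or 2 μCi each of [77Br]bromonorhexestrol (≤1.25 pmol/dose) and 16α-[125I]iodoestradiol (2 pmol/dose). Rats were killed at 1, 3 or 6 h; blood and tissues were weighed and γ-counted. Thyroid weight assumed 0.005 g/100 g body weight. Mean ± SD.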

[2] = Liver/blood distribution ratio was determined in immature female rats at 6 hr; assay type: functional
Summary of the method: (§2)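 Dual-label study in immature 25-day female Sprague-Dawley rats (ca. 50 g). Each received 2 μCi [77Br]bromo tracer (≤1.25 pmol/dose) and 2 μCi 16α-[125I]iodoestradiol (2 pmol/dose) by tail or jugular vein, in ethanol diluted with saline/rat serum 1:1. Rats were killed at 3 or 6 h; blood and 11 tissues were weighed and counted. Five rats per time point; mean ± SD.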

Rattus norvegicus [3] = species on record: Rattus norvegicus; assay: Percent injected dose per gram liver at 1 hr with unlabeled estradiol; assay type: functional
Summary of the method: (§3)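 Same iv biodistribution in immature female rats, killed at 1 h, with unlabeled estradiol coinjected to block receptor uptake: 9 μg with [125I]iodonorhexestrol (3 rats), 18 μg with the [77Br]bromonorhexestrol/16α-[125I]iodoestradiol pair (5 rats). Tissue and blood radioactivity were counted as % injected dose/g and tissue-to-blood ratio.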

[4] = Spleen/blood distribution ratio was determined immature female rats at 1 hr; assay type: functional; summary of the method: as §1
Rattus norvegicus [5] = species on record: Rattus norvegicus; assay: Percent injected dose per gram thyroid at 6 hr; assay type: functional, Thyroid gland; summary of the method: as §1
Rattus norvegicus [6] = species on record: Rattus norvegicus; assay: Percent injected dose per gram Ovaries at 3h; assay type: functional; summary of the method: as §2
Rattus norvegicus [7] = species on record: Rattus norvegicus; assay: Percent injected dose per gram Muscle at 6 hr; assay type: functional; summary of the method: as §2
[8] = Uterus/blood distribution ratio was measured in immature female rats at 1 hr; assay type: functional; summary of the method: as §1
Rattus norvegicus [9] = species on record: Rattus norvegicus; assay: Percent injected dose per gram kidney at 6 hr; assay type: functional; summary of the method: as §2
Rattus norvegicus [10] = species on record: Rattus norvegicus; assay: Percent injected dose per gram blood at 1 hr with unlabeled estradiol; assay type: functional
Summary of the method: (§4)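 Immature (25-day, ca. 50 g) Sprague-Dawley female rats received an iv injection (jugular or tail vein) of HPLC-purified tracer in ethanol plus 0.9% NaCl/rat serum 1:1. Doses were 2 μCi [125I]iodo tracer (≤15 pmol), or 2 μCi [77Br]bromo tracer (≤1.25 pmol) with 2 μCi 16α-[125I]iodoestradiol. Animals were killed at 1 h; blood and tissues were weighed and γ-counted. Blocking: coinjected unlabeled estradiol, 9 μg (iodo) or 18 μg (bromo). Mean ± SD.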

[11] = Liver/blood distribution ratio was determined in immature female rats at 1 hr with unlabeled estradiol; assay type: functional; summary of the method: as §4
[12] = Esophagus/blood distribution ratio was determined in immature female rats at 3h; assay type: functional; summary of the method: as §2
[13] = Uterus/blood distribution ratio was measured in immature female rats at 3h; assay type: functional; summary of the method: as §1
[14] = Thyroid/blood distribution ratio was determined in immature female rats at 1 hr with unlabeled estradiol; assay type: functional; summary of the method: as §3
[15] = Muscle/blood distribution ratio was determined immature female rats at 1 hr with unlabeled estradiol; assay type: functional; summary of the method: as §4
[16] = Uterus/blood distribution ratio was measured in immature female rats at 6 hr; assay type: functional; summary of the method: as §1
Rattus norvegicus [17] = species on record: Rattus norvegicus; assay: Percent injected dose per gram spleen at 1 hr; assay type: functional; summary of the method: as §1
Rattus norvegicus [18] = species on record: Rattus norvegicus; assay: Percent injected dose per gram Muscle at 1 hr with unlabeled estradiol; assay type: functional; summary of the method: as §4
[19] = Esophagus/blood distribution ratio was determined in immature female rats at 1 hr with unlabeled estradiol; assay type: functional; summary of the method: as §4
Rattus norvegicus [20] = species on record: Rattus norvegicus; assay: Percent injected dose per gram thyroid at 1 hr; assay type: functional, Thyroid gland; summary of the method: as §1
Rattus norvegicus [21] = species on record: Rattus norvegicus; assay: Percent injected dose per gram blood at 1 hr; assay type: functional; summary of the method: as §4
[22] = Tissue/blood distribution ratio was measured in immature female rats at 1 hr; assay type: functional; summary of the method: as §1
Rattus norvegicus [23] = species on record: Rattus norvegicus; assay: Percent injected dose per gram liver at 3h; assay type: functional; summary of the method: as §1
[24] = Lung/blood distribution ratio was determined in immature female rats at 1 hr with unlabeled estradiol; assay type: functional; summary of the method: as §4
Rattus norvegicus [25] = species on record: Rattus norvegicus; assay: Percent injected dose per gram esophagus at 6 hr; assay type: functional; summary of the method: as §2
Rattus norvegicus [26] = species on record: Rattus norvegicus; assay: Percent injected dose per gram lung at 1 hr with unlabeled estradiol; assay type: functional; summary of the method: as §3
Rattus norvegicus [27] = species on record: Rattus norvegicus; assay: Percent injected dose per gram thyroid at 3h; assay type: functional, Thyroid gland; summary of the method: as §1
Rattus norvegicus [28] = species on record: Rattus norvegicus; assay: Percent injected dose per gram kidney at 1 hr; assay type: functional; summary of the method: as §4
[29] = Muscle/blood distribution ratio was determined in immature female rats at 3h; assay type: functional; summary of the method: as §2
Rattus norvegicus [30] = species on record: Rattus norvegicus; assay: Percent injected dose per gram Uterus at 1 hr; assay type: functional; summary of the method: as §4
[31] = Tissue/blood distribution ratio was measured in immature female rats at 1h, unlabeled estradiol (18 microg) coinjected; assay type: functional
Summary of the method: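 Immature female rats given iv [77Br]bromonorhexestrol with 16α-[125I]iodoestradiol (2 μCi each) plus 18 μg unlabeled estradiol coinjected; killed at 1 h. Tissue and blood were weighed and counted, and tissue-to-blood radioactivity ratios were computed; 5 animals, mean ± SD.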

[32] = Tissue/blood distribution ratio was measured in immature female rats at 6 hr; assay type: functional; summary of the method: as §1
[33] = Spleen/blood distribution ratio was determined immature female rats at 6 hr; assay type: functional; summary of the method: as §1
[34] = Ovary/blood distribution ratio was determined in immature female rats at 1 hr with unlabeled estradiol; assay type: functional; summary of the method: as §4
[35] = Uterus/blood distribution of compound was measured in immature female rats at 1 hr with unlabeled estradiol; assay type: functional; summary of the method: as §3
Rattus norvegicus [36] = species on record: Rattus norvegicus; assay: Percent injected dose per gram Muscle at 1 hr; assay type: functional; summary of the method: as §4
[37] = Thyroid/blood distribution ratio was determined in immature female rats at 6 hr; assay type: functional; summary of the method: as §1
[38] = Kidney/blood distribution ratio was determined in immature female rats at 6 hr; assay type: functional; summary of the method: as §2
Rattus norvegicus [39] = species on record: Rattus norvegicus; assay: Percent injected dose per gram esophagus at 1 hr with unlabeled estradiol; assay type: functional; summary of the method: as §4
Rattus norvegicus [40] = species on record: Rattus norvegicus; assay: Percent injected dose per gram lung at 6 hr; assay type: functional; summary of the method: as §1

## C[C@]12CC[C@@H]3c4ccc(O)cc4CC[C@H]3[C@@H]1C[C@@H](I)[C@@H]2O
[1]
  Ratio: 30.8
[2]
  Ratio: 6.28
Rattus norvegicus [3]
  Injected dose: 4.91%
[4]
  Ratio: 0.46
Rattus norvegicus [5]
  Injected dose: 276.6%
Rattus norvegicus [6]
  Injected dose: 1.75%
Rattus norvegicus [7]
  Injected dose: 0.05%
[8]
  Ratio: 9.54
Rattus norvegicus [9]
  Injected dose: 0.4%
Rattus norvegicus [10]
  Injected dose: 1.22%
[11]
  Ratio: 3.95
[12]
  Ratio: 0.47
[13]
  Ratio: 7.36
[14]
  Ratio: 44.5
[15]
  Ratio: 0.5
[16]
  Ratio: 9.14
Rattus norvegicus [17]
  Injected dose: 0.43%
Rattus norvegicus [18]
  Injected dose: 0.92%
[19]
  Ratio: 0.95
Rattus norvegicus [20]
  Injected dose: 7.46%
Rattus norvegicus [21]
  Injected dose: 0.47%
[22]
  Ratio: 1
Rattus norvegicus [23]
  Injected dose: 1.96%
[24]
  Ratio: 1.08
Rattus norvegicus [25]
  Injected dose: 0.14%
Rattus norvegicus [26]
  Injected dose: 1.76%
Rattus norvegicus [27]
  Injected dose: 190.9%
Rattus norvegicus [28]
  Injected dose: 1.48%
[29]
  Ratio: 0.25
Rattus norvegicus [30]
  Injected dose: 9.59%
[31]
  Ratio: 1
[32]
  Ratio: 1
[33]
  Ratio: 0.35
[34]
  Ratio: 1.36
[35]
  Ratio: 1.37
Rattus norvegicus [36]
  Injected dose: 0.53%
[37]
  Ratio: 472.6
[38]
  Ratio: 3.49
Rattus norvegicus [39]
  Injected dose: 1.07%
Rattus norvegicus [40]
  Injected dose: 0.14%
